In ChEMBL document CHEMBL1921791, “Arylsulfonamidopiperidone derivatives as a novel class of factor Xa inhibitors” (Bioorg Med Chem Lett, 2011) one finds Papp A→B and half-life data, which are given here for 8 compounds.

Data set [1] is described as follows: Permeability from apical to basolateral side of human Caco2 cells at 3 uM. Type of data set: ADME, cell-based. To be noted: Caco-2, read-out: permeability. A digest of the protocol: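 Caco-2 monolayers: apical-to-basolateral permeability was measured at pH 6.5 and reported in nm/s.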
The nature of data set [2]: Half life in cynomolgus monkey liver microsomes at 0.5 uM at pH 7.4 in presence of NADPH. Type of data set: ADME, Macaca fascicularis, Microsome. A digest of the protocol: (§1)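 Liver microsomal stability was measured with 0.5 µM compound and 1.0 mg/mL microsomal protein, in 1.0 mM NADPH, 100 mM NaPi and 5.0 mM MgCl₂, at pH 7.4 and 37 °C. Half-life was determined.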
In general terms: Liver microsomes are a subcellular fraction often used to study metabolism.

Data set [3] in a line: Half life in mouse liver microsomes at 0.5 uM at pH 7.4 in presence of NADPH. It is filed as ADME, Microsome. A digest of the protocol:
as §1

The nature of data set [4]: Half life in human liver microsomes at 0.5 uM at pH 7.4 in presence of NADPH. It is filed as ADME, Microsome. A digest of the protocol:
as §1

Data set [5] can be described thus: Half life in rat liver microsomes at 0.5 uM at pH 7.4 in presence of NADPH. Type of data set: ADME, Microsome. A digest of the protocol: as §1
A short description of data set [6]: Half life in dog liver microsomes at 0.5 uM at pH 7.4 in presence of NADPH. Type of data set: ADME, Canis lupus familiaris, Microsome. The procedure, abridged:
as §1

As to `O=C(CN1CCC[C@H](NS(=O)(=O)c2ccc3cc(Cl)ccc3c2)C1=O)N1CC2CNCC(C2)C1`, the Papp A→B at 3 µM in data set [1] was < 1.5 ×10⁻⁶ cm/s.

Regarding `O=C(CN1CCC[C@H](NS(=O)(=O)c2ccc3cc(Cl)ccc3c2)C1=O)N1C[C@@H]2C[C@H](C1)c1cccc(=O)n1C2`, the half-life at 0.5 µM in data set [2], in data set [3], in data set [4], in data set [5] and in data set [6] was < 2 min in each case. Also, the Papp A→B at 3 µM in data set [1] amounted to 2.5 ×10⁻⁶ cm/s.

Consider `CC(=O)N1CC2CC(C1)CN(C(=O)CN1CCC[C@H](NS(=O)(=O)c3ccc4cc(Cl)ccc4c3)C1=O)C2`, for which the half-life at 0.5 µM in data set [2], in data set [3], in data set [4], in data set [5] and in data set [6] was < 2 min throughout. Also, in data set [1], the Papp A→B at 3 µM stood at 7.3 ×10⁻⁶ cm/s.

As to `NC(=O)N1CC2CC(C1)CN(C(=O)CN1CCC[C@H](NS(=O)(=O)c3ccc4cc(Cl)ccc4c3)C1=O)C2`, in data set [1], the Papp A→B at 3 µM is < 1.5 ×10⁻⁶ cm/s.

For `NC(=O)C(=O)N1CC2CC(CN(C(=O)CN3CCC[C@H](NS(=O)(=O)c4ccc5cc(Cl)ccc5c4)C3=O)C2)C1`, the Papp A→B at 3 µM in data set [1] is < 1.5 ×10⁻⁶ cm/s.

As to `CS(=O)(=O)N1CC2CC(CN(C(=O)CN3CCC[C@H](NS(=O)(=O)c4ccc5cc(Cl)ccc5c4)C3=O)C2)C1`, in data set [1], the Papp A→B at 3 µM is < 1.5 ×10⁻⁶ cm/s.

For `O=C(CN1CCC[C@H](NS(=O)(=O)c2ccc3cc(Cl)ccc3c2)C1=O)N1CC2CC(C1)CN(C(=O)C1CCNCC1)C2`, the Papp A→B at 3 µM in data set [1] was < 1.5 ×10⁻⁶ cm/s.

Regarding `Nc1[nH]ncc1C(=O)N1CC2CC(CN(C(=O)CN3CCC[C@H](NS(=O)(=O)c4ccc5cc(Cl)ccc5c4)C3=O)C2)C1`, in data set [1], the Papp A→B at 3 µM is < 1.5 ×10⁻⁶ cm/s.
